pIC50: −log10 of the molar value. In brackets after ≈: the same amount, converted by molar mass.
Experiments:
[1] = biological target: T1, ATP-dependent RNA helicase SUPV3L1, mitochondrial (Homo sapiens, UniProt Q8IYB8); experiment: Inhibitory activity determined against human Suv3 helicase using DNA as substrate
T1 sequence (Q8IYB8 whole entry): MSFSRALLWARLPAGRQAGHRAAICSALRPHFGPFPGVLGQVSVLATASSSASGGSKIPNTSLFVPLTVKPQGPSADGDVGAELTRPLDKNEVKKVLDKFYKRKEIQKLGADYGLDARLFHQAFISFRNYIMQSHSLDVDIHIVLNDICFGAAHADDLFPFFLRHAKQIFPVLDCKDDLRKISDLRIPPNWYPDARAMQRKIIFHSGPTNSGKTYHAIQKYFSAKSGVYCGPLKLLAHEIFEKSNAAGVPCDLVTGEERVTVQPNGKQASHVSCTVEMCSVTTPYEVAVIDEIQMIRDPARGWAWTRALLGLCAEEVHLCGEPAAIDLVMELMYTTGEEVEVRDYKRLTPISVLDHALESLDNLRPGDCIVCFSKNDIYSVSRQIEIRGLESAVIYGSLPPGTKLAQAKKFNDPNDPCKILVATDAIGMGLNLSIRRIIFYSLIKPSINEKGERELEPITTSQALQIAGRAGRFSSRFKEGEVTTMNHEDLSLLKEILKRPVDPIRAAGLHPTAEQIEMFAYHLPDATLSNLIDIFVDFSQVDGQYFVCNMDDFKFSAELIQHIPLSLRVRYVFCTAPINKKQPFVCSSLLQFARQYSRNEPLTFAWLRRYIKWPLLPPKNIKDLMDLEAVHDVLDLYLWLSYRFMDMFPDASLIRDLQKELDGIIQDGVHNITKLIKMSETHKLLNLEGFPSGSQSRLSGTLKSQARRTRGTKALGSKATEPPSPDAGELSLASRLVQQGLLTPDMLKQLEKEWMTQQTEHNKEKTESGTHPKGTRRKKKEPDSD
Method in brief: (§1)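 Human Suv3(Δ1-159), expressed in E. coli from pQE60, 0.2 pmol per assay. Substrate: partially hybridized 32P-labelled DNA or RNA duplex (per line), 4.7 pM nucleotide base. Run with ATP at its Km of 4.2 µM in Tris/HCl pH 7.5 with MgCl2, 30 min at 30 °C. Released strand separated by TBE-PAGE and quantified by 32P counting. IC50 is 50% of control unwinding; representative of three experiments.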

West Nile virus [2] = experiment: Inhibitory activity determined against west nile virus (WNV) NTPase/helicase (NTPase/helicase Non structural protein 3) using RNA as substrate; type: functional
Method in brief: (§2)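 WNV NTPase/helicase (2 pmol), purified from culture medium of virus-infected Vero E6 cells, unwinding a partially hybridized 32P 5'-labelled duplex (26-mer release strand on 40-mer template; DNA or RNA per line, 4.7 pM nucleotide base). Conditions: ATP at Km (9.5 µM), 20 mM Tris/HCl pH 7.5, 2 mM MgCl2, 30 min at 30 °C. Released strand resolved on TBE-PAGE and its radioactivity counted. IC50 is 50% of compound-free unwinding; representative of three independent experiments.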

[3] = biological target: T1, ATP-dependent RNA helicase SUPV3L1, mitochondrial; experiment: Inhibitory activity against human Suv3 helicase using RNA as substrate; method in brief: as §1
West Nile virus [4] = experiment: Inhibitory activity determined against west nile virus (WNV) NTPase/helicase (NTPase/helicase Non structural protein 3) using DNA as substrate; type: functional; method in brief: as §2
West Nile virus [5] = experiment: Inhibitory activity against west nile virus (WNV) NTPase/helicase (NTPase/helicase Non structural protein 3) using DNA as substrate; type: functional; method in brief: as §2
West Nile virus [6] = experiment: Inhibitory activity against west nile virus (WNV) NTPase/helicase (NTPase/helicase Non structural protein 3) using RNA as substrate; type: functional; method in brief: as §2

pIC50 [1] | IC50 (West Nile virus [2]) | pIC50 [3] | IC50 (West Nile virus [4]) | SMILES | ED200 (West Nile virus [5]) | ED200 (West Nile virus [6])
3.27 | 100 µg/mL (≈ 216 µM) | 3.49 | 3 µg/mL (≈ 6.47 µM) | CCCCCCCCCCCCNc1nc(=O)c2c(ncn2[C@@H]2C[C@H](O)[C@@H](CO)O2)c(=O)[nH]1 | – | –
5.19 | 1.5 µg/mL (≈ 3.24 µM) | < 2.97 | 3 µg/mL (≈ 6.47 µM) | CCCCCCCCCCCCNc1nc(=O)c2c(ncn2[C@H]2C[C@H](O)[C@@H](CO)O2)c(=O)[nH]1 | – | –
– | – | – | > 300 µg/mL | CCCCCCCCNc1nc(=O)c2ncn([C@@H]3O[C@H](CO)[C@@H](O)C3O)c2c(=O)[nH]1 (single isomer, unassigned) | – | –
< 2.96 | 300 µg/mL (≈ 664 µM) | 2.96 | 30 µg/mL (≈ 66.4 µM) | CCCCCCCCCCNc1nc(=O)c2ncn([C@@H]3O[C@H](CO)[C@@H](O)C3O)c2c(=O)[nH]1 (single isomer, unassigned) | – | –
< 2.98 | 10 µg/mL (≈ 20.9 µM) | 3.50 | 1 µg/mL (≈ 2.09 µM) | CCCCCCCCCCCCNc1nc(=O)c2ncn([C@@H]3O[C@H](CO)[C@@H](O)C3O)c2c(=O)[nH]1 (single isomer, unassigned) | – | –
3.23 | > 500 µg/mL | 4.23 | 3 µg/mL (≈ 5.91 µM) | CCCCCCCCCCCCCCNc1nc(=O)c2ncn([C@@H]3O[C@H](CO)[C@@H](O)C3O)c2c(=O)[nH]1 (single isomer, unassigned) | – | –
< 3.03 | 500 µg/mL (≈ 933 µM) | 4.25 | 250 µg/mL (≈ 467 µM) | CCCCCCCCCCCCCCCCNc1nc(=O)c2ncn([C@@H]3O[C@H](CO)[C@@H](O)C3O)c2c(=O)[nH]1 (single isomer, unassigned) | – | –
< 3.05 | 100 µg/mL (≈ 177 µM) | 4.27 | 5 µg/mL (≈ 8.87 µM) | CCCCCCCCCCCCCCCCCCNc1nc(=O)c2ncn([C@@H]3O[C@H](CO)[C@@H](O)C3O)c2c(=O)[nH]1 (single isomer, unassigned) | – | –
– | – | – | > 300 µg/mL | CCCCCCCNc1nc(=O)c2c(ncn2C2O[C@H](CO)[C@@H](O)C2O)c(=O)[nH]1 (single isomer, unassigned) | – | –
– | – | – | > 300 µg/mL | CCCCCNc1nc(=O)c2c(ncn2C2O[C@H](CO)[C@@H](O)C2O)c(=O)[nH]1 (single isomer, unassigned) | – | –
– | – | – | > 300 µg/mL | CCCNc1nc(=O)c2c(ncn2C2O[C@H](CO)[C@@H](O)C2O)c(=O)[nH]1 (single isomer, unassigned) | – | –
– | – | – | > 300 µg/mL | CCNc1nc(=O)c2c(ncn2C2O[C@H](CO)[C@@H](O)C2O)c(=O)[nH]1 (single isomer, unassigned) | – | –
– | – | – | > 300 µg/mL | CNc1nc(=O)c2c(ncn2C2O[C@H](CO)[C@@H](O)C2O)c(=O)[nH]1 (single isomer, unassigned) | – | –
– | – | – | > 300 µg/mL | CCCCNc1nc(=O)c2c(ncn2C2O[C@H](CO)[C@@H](O)C2O)c(=O)[nH]1 (single isomer, unassigned) | – | –
– | – | – | > 300 µg/mL | CCCCCCNc1nc(=O)c2c(ncn2C2O[C@H](CO)[C@@H](O)C2O)c(=O)[nH]1 (single isomer, unassigned) | – | –
– | – | – | > 300 µg/mL | CN(C)c1nc(=O)c2c(ncn2C2O[C@H](CO)[C@@H](O)C2O)c(=O)[nH]1 (single isomer, unassigned) | – | –
– | – | – | > 500 µg/mL | O=c1nc(NCCCc2ccccc2)[nH]c(=O)c2c1ncn2C1O[C@H](CO)[C@@H](O)C1O (single isomer, unassigned) | – | –
– | – | – | > 500 µg/mL | O=c1nc(NCCc2ccccc2)[nH]c(=O)c2c1ncn2C1O[C@H](CO)[C@@H](O)C1O (single isomer, unassigned) | – | –
– | – | – | > 500 µg/mL | O=c1nc(NCc2ccccc2)[nH]c(=O)c2c1ncn2C1O[C@H](CO)[C@@H](O)C1O (single isomer, unassigned) | – | –
– | – | – | > 500 µg/mL | O=c1nc(NCCCCc2ccccc2)[nH]c(=O)c2c1ncn2C1O[C@H](CO)[C@@H](O)C1O (single isomer, unassigned) | – | –

SMILES | pIC50 [1] | IC50 (West Nile virus [2]) | pIC50 [3] | IC50 (West Nile virus [4]) | ED200 (West Nile virus [5]) | ED200 (West Nile virus [6])
CCCCCCCCCCCCNc1nc(=O)c2c(ncn2Cc2ccc(OC)cc2)c(=O)[nH]1 | < 2.97 | 1 µg/mL (≈ 2.14 µM) | < 2.97 | 5 µg/mL (≈ 10.7 µM) | – | –
CCCCCCCCCCCCNc1nc(O)c2ncnc-2c(O)n1 | < 2.84 | > 500 µg/mL | < 2.84 | > 500 µg/mL | – | –
O=c1nc(Nc2ccccc2)[nH]c(=O)c2c1ncn2C1O[C@H](CO)[C@@H](O)C1O (single isomer, unassigned) | < 2.89 | – | < 2.89 | – | 300 µg/mL | 100 µg/mL

From ChEMBL document CHEMBL1145747, “Potent inhibition of NTPase/helicase of the West Nile Virus by ring-expanded ("fat") nucleoside analogues” (J Med Chem, 2003)
